The source of these data is ChEMBL document CHEMBL4513216, “Probing the Open Global Health Chemical Diversity Library for Multistage-Active Starting Points for Next-Generation Antimalarials” (ACS Infect Dis, 2020).

This data set can be described thus: Toxicity liver stage against HepG2, at 10uM. The format is cell-based. Set-up: test concentration 10 uM, cell line HepG2-A16-CD81EGFP. To be noted: human, HepG2-A16-CD81EGFP cells; read-out: INHIBITION
In outline: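 Uninfected HepG2-A16-CD81EGFP cells, 3 × 10^3 per well, 1536-well, plated on prespotted compound at 10 μM final, parasite-free screening media added to match infected plates; puromycin 10 μM positive, DMSO 0.5% negative; run in parallel with 48 h PbLuc assay at 37 °C, 5% CO2; viability by CellTiter-Glo luminescence, normalized to controls.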
In the case of `Cn1cc(N2CC3(CCN(Cc4nccn4C)C3)CC2=O)cn1` (stereo unspecified), the cytotoxicity at 10 µM was -72.8%. Then `NC(=O)C1CCN(CC(=O)N(Cc2ccccc2)Cc2nccs2)CC1`, with -5.08%; and `CC(=O)NCc1nnn2c1CN(c1ncccn1)CCC2`, with -107%. Then `NS(=O)(=O)CCN1CCN(c2ccccc2O)CC1`, with 9.1%. On to `Cc1cc(C2CCCN2C(=O)NCc2cccnc2N(C)C)on1` (stereo unspecified), for which the cytotoxicity at 10 µM is -8.1%. Take `COCCc1noc(-c2cn(Cc3ccccc3C)nn2)n1`: the cytotoxicity at 10 µM worked out at 3.15%. Consider `CCN1CC2(CC1=O)CN(C(=O)NC(C)C)CCN(C(=O)C(C)C)C2` (stereo unspecified), for which the cytotoxicity at 10 µM is 0.508%. Then `CC(Cn1cncn1)NC(=O)N1CC2(CCCC2)c2ccccc21` (stereo unspecified), with 5.65%; and `O=C(COC[C@@]12CCC[C@@H]1CN(C1CCC1)C2)N1CCCC1`, with -110%; and `CN(Cc1cnn(C)c1)C(=O)CN1CCCCC1Cn1cncn1` (stereo unspecified), with 17.5%. Then `Cc1cccc(CN2C[C@H](OCc3csc(C)n3)[C@H]3COC[C@H]32)n1`, with 3.22%; and `COc1cccn(CC(=O)N(C)Cc2ccoc2)c1=O`, with -9.93%; and `CC(NC(=O)CSCC#N)c1cccc(Cl)c1` (stereo unspecified), with -3.06%.

As for `O=C(c1sccc1C1CC1)N1CCN(CC(F)(F)F)CC1`, the cytotoxicity at 10 µM was -1.58%.

Take `CN(Cc1ccco1)C1CCC12CCN(C(=O)N1CCCC1)CC2` (stereo unspecified): the cytotoxicity at 10 µM was -1.54%. Regarding `Cc1ccc(S(=O)(=O)N2CCC(c3n[nH]cc3C(=O)N(C)C)CC2)cc1`, the cytotoxicity at 10 µM is -1.73%. `CC(C)C(=O)Nc1cc(C(C)(C)C)nn1-c1ccccn1`: the cytotoxicity at 10 µM was -4.1%. Then `CCC1=NN2C(=N)C(=Cc3cccn3-c3cccc(Cl)c3)C(=O)N=C2S1`, with -5.7%; and `CN(C)C(=O)[C@H]1C[C@H]2CN(S(=O)(=O)Cc3ccccc3)C[C@@H]1O2`, with 4.81%. For `COc1c(F)cc(NC(=O)NCc2nncn2C2CC2)cc1F`, the cytotoxicity at 10 µM was -4.7%. As to `Cc1nccn1CCCn1cncc1-c1ccc2c(c1)CC(C)N2C` (stereo unspecified), the cytotoxicity at 10 µM worked out at 0.94%. Then `Cc1ccc(F)c(NC(=O)CCC(=O)N(C)Cc2nc(C)c[nH]2)c1`, with 7.05%. Then `CN(Cc1ccsc1)C(=O)Nc1ccc(=O)n(C)c1`, with 6.26%.

Regarding `CN(C)c1cc2c(nn1)CCN(C(=O)Cc1ccc3c(c1)CCC3)C2`, the cytotoxicity at 10 µM is -5.98%. Then `CCOCCCNC(=O)CN(c1ccc(C)c(C)c1)S(C)(=O)=O`, with 7.74%; and `CN(CC1CCCN(S(C)(=O)=O)C1)c1cnn(C)c1` (stereo unspecified), with 2.56%; and `CCOCCCC(=O)N(C)C(c1cccc(F)c1)c1ccccn1` (stereo unspecified), with -10.2%. For `CN(Cc1ccsc1)C(=O)c1cccc(S(=O)(=O)NC(C)(C)C)c1`, the cytotoxicity at 10 µM was -8.03%. `Cc1ccsc1CNc1cc(N2CCCC2CO)ncn1` (stereo unspecified): the cytotoxicity at 10 µM was -2.45%. For `COc1cc(Cl)cc(C(=O)N2CCC3(CCCNC3)C2)c1` (stereo unspecified), the cytotoxicity at 10 µM is -7%. Regarding `COc1ccccc1CN(C)Cc1ccnc(C2CCCO2)n1` (stereo unspecified), the cytotoxicity at 10 µM stood at 4.65%. Then `CC(C)CN1CCC(c2nnc(CN3CCCC3)n2C2CC2)CC1`, with -8.85%; and `CCOc1ccccc1C(=O)Oc1cc(=O)n2cccc(C)c2n1`, with 22.1%; and `Cc1cc(CN2C[C@@H]3CN(C(=O)c4ccsc4)CCO[C@@H]3C2)no1`, with -131%. Then `Cn1ccnc1CC1CCCN(C(=O)Cc2ccccc2)C1` (stereo unspecified), with -4.14%; and `O=C(NCc1nnc2ccccn12)N1CCOC(c2cccs2)C1` (stereo unspecified), with 1.64%. Then `COc1ccc(Br)cc1S(=O)(=O)N(C)Cc1ccc(N(C)C)cc1`, with -7.59%; and `Cc1ccc(CNc2ccccc2-n2ccc(C)n2)nc1`, with 5.7%. For `CO[C@@H]1CC[C@@H](NC(=O)CCc2ccc(Cl)cc2)[C@H]1O`, the cytotoxicity at 10 µM was 3.84%.

In the case of `COc1ccc(C2CCCN2C(=O)c2cc3c([nH]c2=O)CCC3)cc1` (stereo unspecified), the cytotoxicity at 10 µM was -10.7%. Then `CN1CCN(C(=O)Cc2ccccn2)Cc2cccnc21`, with -7.01%; and `Cn1nc(C2CCNC2)c2c(C(=O)NC3CC3)cc(C3CC3)nc21` (stereo unspecified), with 13.9%; and `COc1cc(C(=O)NCCc2cccc(C)c2)on1`, with 0.572%. `Cc1noc(C)c1CNC(=O)C(C)Oc1ccccc1F` (stereo unspecified): the cytotoxicity at 10 µM came to 3%.

`O=C(O)[C@H]1OCC(=O)N(Cc2cccc(Cl)c2)[C@@H]1c1ccccc1`: the cytotoxicity at 10 µM came to 7.35%.

In the case of `Cc1ccc(-n2c(O)cc(C)c(C#N)c2=O)c(C)c1`, the cytotoxicity at 10 µM was determined as 7.75%. As to `N#CCCn1cnc2c(F)cc(Br)cc2c1=O`, the cytotoxicity at 10 µM is 0.997%. Then `CC(C)CCN1CCN(c2ncnc3nc(N)ccc23)CC1`, with 11.5%; and `O=C(NCCCn1cncn1)N1CCC(N2CCCCC2)CC1`, with -7.01%. Then `CCN(CCO)C(=O)C1CCC(=O)N(CCc2cccc(F)c2)C1` (stereo unspecified), with -4.15%; and `O=C(NCC1COC2(CCOCC2)O1)c1csc(-c2cccc(Cl)c2)n1` (stereo unspecified), with -10.7%. On to `CC(C)Cc1nc(CSC2CCCN(c3cnn(C)c3)C2=O)no1` (stereo unspecified), for which the cytotoxicity at 10 µM was 17.7%.

In the case of `Cc1cccc(CN2CCCC3(CCN(CC4CCCO4)CC3)C2)n1` (stereo unspecified), the cytotoxicity at 10 µM was -121%. Then `CCC(C)C(=O)Nc1ccc(CCN2CCOCC2)cc1` (stereo unspecified), with -0.578%. Then `COCCC(=O)N1CCCC(CCC(=O)Nc2ccc(Cl)cc2)C1` (stereo unspecified), with 6.48%; and `CNC(=O)CN(C)C(=O)c1cc(Cl)c(Cl)n1C`, with 4.4%. Consider `CS(=O)(=O)Nc1cccc(C(=O)Nc2ccc3c(c2)C(=O)NC3)c1`, for which the cytotoxicity at 10 µM is 5.91%.

In the case of `CC(NC(=O)c1cnccn1)c1nnc2ccccn12` (stereo unspecified), the cytotoxicity at 10 µM was determined as 5.1%. Then `O=C(NCCc1ccncc1)c1cccc(S(=O)(=O)NC2CCOC2)c1` (stereo unspecified), with 4.93%; and `CN(c1ccc(C(=O)NCCCN2CCCC2)c(Cl)c1)S(C)(=O)=O`, with -10%; and `Cc1noc(C)c1CC(=O)OCc1nc(N)c2ccccc2n1`, with 6.83%. Then `CC(C)c1ccc(-n2cc(O)c(C(=O)N3CCC(C(N)=O)CC3)n2)cc1`, with -52.6%; and `O=C(C1CCCOC1)N1CCN(CC(F)(F)F)c2ccccc21` (stereo unspecified), with 8.09%; and `Cc1ccc2c(n1)N(CCN(C)C)CCN(C(=O)c1ccoc1)C2`, with -74.4%. Then `c1cncc(-c2ccc3c(c2)CCC32CCN(Cc3nccs3)CC2)c1`, with 36%; and `COc1cc(C(=O)N(Cc2ccco2)C2CC2)cc2c1OCCO2`, with 2.35%. Take `Cn1c(CCN2CCN(c3ccc(O)cc3)CC2)nc2ccccc21`: the cytotoxicity at 10 µM is -37.5%. Then `CN1CCCN(C(=O)c2ccc3c(c2)nc(N2CCOCC2)n3C)CC1`, with -11.9%. Then `Cc1c(CNCC(C)Oc2cccnc2)c2ccccc2n1CC(N)=O` (stereo unspecified), with -141%; and `CC(C)CN1CCn2nc(CNc3ncnc4[nH]ccc34)cc2C1`, with -0.531%.

For the compound `Cc1cncc(C(=O)N2CCCC(O)(CN(C)C)CC2)c1` (stereo unspecified), the cytotoxicity at 10 µM came to 6.22%. Then `CCNc1cc2c(nn1)CCN(C(=O)c1ccc(-n3cnnc3)cc1)C2`, with -3.51%. Then `COCC(C)N(C)C(=O)NC1CCN(S(C)(=O)=O)CC1` (stereo unspecified), with 5.36%; and `NCC(=O)N1CCCCC1c1ccc(F)cc1` (stereo unspecified), with -43.4%. Then `O=C(c1cccc(NCCO)c1)N1CCOCC1`, with -11%; and `CCN(Cc1cc(F)c(OC)c(Cl)c1)Cc1nc(COC)no1`, with 3.98%.

With `Cc1cnc(N2CCC3(CCC(C(=O)NC(C)C)OC3)CC2)nc1` (stereo unspecified), the cytotoxicity at 10 µM worked out at 0.903%. Take `COc1cc(F)c(C(=O)NCc2cc(C)on2)c(F)c1`: the cytotoxicity at 10 µM was -0.376%. On to `CNc1nc(C(=O)N2CCn3nc(C(=O)OC)cc3C2)cs1`, for which the cytotoxicity at 10 µM is -8.61%. Turning to `O=C1CC(NS(=O)(=O)c2ccccc2)CN1Cc1ccccc1` (stereo unspecified), the cytotoxicity at 10 µM is 6.89%. Then `CCc1n[nH]c(C2CN(Cc3nnc(C4CC4)n3C)CCO2)n1` (stereo unspecified), with 5.25%; and `Cc1noc(C(C)C)c1C(=O)NS(=O)(=O)c1ccc2c(c1)OCCCO2`, with -9.06%; and `Cc1csc(C(Cc2ccsc2)NC(=O)CN(C)Cc2cccnc2)n1` (stereo unspecified), with 0.471%. On to `CN(CCCNC(=O)N1CCCC1c1ccsc1)c1ccccn1` (stereo unspecified), for which the cytotoxicity at 10 µM is -4.53%. Then `Cc1c(C(=O)NC(C)C)nnn1-c1cccc(C(F)(F)F)c1`, with -1.54%; and `Cc1ccc(N2CCCC(NCc3ccc4c(c3)OCCO4)C2)nn1` (stereo unspecified), with -20.1%; and `CS(=O)(=O)N[C@@H]1CN(Cc2ccoc2)C[C@@H]2CCCO[C@@H]21`, with 13.2%. As to `C=C/C=c1\c(=C/C)oc2c(NCc3ccccc3)nc(C)nc12`, the cytotoxicity at 10 µM was 24.8%. Then `Cc1n[nH]c(C(=O)N2CCCC(C)CC2)c1Br` (stereo unspecified), with -1.74%; and `CC(C)CC(C(=O)N(C)Cc1ncnn1C)N1CCCCC1=O` (stereo unspecified), with -0.159%; and `Cn1cnnc1CNC(=O)C1CCCN(Cc2cccc(F)c2)C1` (stereo unspecified), with 5.49%. Then `CC(C)C(NC(N)=O)C(=O)N1CCN(c2ccccc2Cl)C(=O)C1` (stereo unspecified), with -1.56%. Then `O=C(CCc1nnc2ccccn2c1=O)NCc1cccnc1`, with -1.74%; and `COc1cccc(CN2CCCC3(CCN(C(=O)N4CCCC4)C3)C2)c1` (stereo unspecified), with -4.34%; and `O=C(O)c1cc2c(nc1-c1ccoc1)CCN(CC1CCOC1)CC2` (stereo unspecified), with -81.9%. In the case of `Cc1nccn1-c1cc(CNC(=O)CCNC(=O)C2CCCC2)ccn1`, the cytotoxicity at 10 µM was -2.06%.
